Reference: ChEMBL document CHEMBL1151177, “Antiviral flavonoids from the seeds of Aesculus chinensis” (J Nat Prod, 2004)
≈ marks a conversion by molar mass, not a printed value.

Legend:
[1] = test system: Influenza A virus; test: Antiviral activity against influenza virus type A H1N1 in MDCK cells assessed as inhibition of virus-induced cytopathic effect; assay type: functional, organism-based
Outline: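 Two-fold serial dilutions were applied to cell monolayers, starting at the maximal noncytotoxic concentration. An equal volume of virus at 100 TCID50/mL was added, with an untreated infected control. Plates were held at 37 °C, humidified, for 2–5 days. CPE was scored 0–4 and expressed as percent of virus control. IC50 (µg/mL), the concentration halving CPE, was read from graphic plots.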

[2] = Selectivity index, ratio of CC50 for MDCK cells to IC50 for influenza virus type A H1N1; assay type: functional
Outline: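 SI was computed as CC50/IC50. CC50 came from microscopic morphology scoring (0–4) of monolayers after 2–5 days at 37 °C. IC50 came from CPE scoring of cells infected at 100 TCID50/mL and treated with two-fold dilutions for 2–5 days at 37 °C. Both values were read from graphic plots.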

Row | Structure (SMILES) | CC50 [1] [µg/mL] | IC50 [1] [µg/mL] | Ratio CC50/IC50 [2]
1 | NC(=O)c1ncn([C@@H]2O[C@H](CO)[C@@H](O)[C@H]2O)n1 [RIBAVIRIN] | > 125 | 62.5 (≈ 256 µM) | –
2 | O=c1c(O[C@@H]2O[C@H](CO)[C@@H](O)[C@H](O)[C@H]2O)c(-c2ccc(O)c(O)c2)oc2cc(O)cc(O)c12 [ISOQUERCETIN] | > 400 | > 500 | –
3 | O=c1c(O[C@@H]2O[C@H](CO)[C@@H](O)[C@H](O)[C@H]2O[C@@H]2OC[C@@H](O)[C@H](O)[C@H]2O)c(-c2ccc(O)c(O[C@@H]3O[C@H](CO)[C@@H](O)[C@H](O)[C@H]3O)c2)oc2cc(O)cc(O)c12 | > 322 | > 500 | –
4 | O=c1c(O[C@@H]2O[C@H](CO)[C@@H](O)[C@H](O)[C@H]2O)c(-c2ccc(O)cc2)oc2cc(O)cc(O)c12 [ASTRAGALIN] | 392 (≈ 875 µM) | 24.5 (≈ 54.6 µM) | 16
5 | O=c1c(O[C@@H]2O[C@H](CO)[C@@H](O)[C@H](O)[C@H]2O[C@@H]2OC[C@@H](O)[C@H](O)[C@H]2O)c(-c2ccc(O)c(O)c2)oc2cc(O)cc(O)c12 | 198 (≈ 331 µM) | > 200 | <1
6 | O=c1c(O[C@@H]2O[C@H](CO)[C@@H](O)[C@H](O)[C@H]2O[C@@H]2OC[C@@H](O)[C@H](O)[C@H]2O)c(-c2ccc(O)cc2)oc2cc(O)cc(O)c12 | 46.9 (≈ 80.8 µM) | > 100 | <0.5
7 | C[C@@H]1O[C@@H](Oc2c(-c3ccc(O)cc3)oc3cc(O)cc(O)c3c2=O)[C@H](O)[C@H](O)[C@H]1O[C@@H]1O[C@H](CO)[C@@H](O)[C@H](O)[C@H]1O | 375 (≈ 631 µM) | > 500 | <0.8
8 | COc1ccc(-c2oc3cc(O)cc(O)c3c(=O)c2O[C@@H]2O[C@H](CO)[C@@H](O)[C@H](O)[C@H]2O[C@@H]2OC[C@@H](O)[C@H](O)[C@H]2O)cc1O[C@@H]1O[C@H](CO)[C@@H](O)[C@H](O)[C@H]1O [AESCUFLAVOSIDE A] | 322 (≈ 417 µM) | > 500 | <0.6
9 | C[C@@H]1O[C@@H](OC[C@H]2O[C@@H](Oc3c(-c4ccc(O)c(O[C@@H]5O[C@H](CO)[C@@H](O)[C@H](O)[C@H]5O)c4)oc4cc(O)cc(O)c4c3=O)[C@H](O[C@@H]3OC[C@@H](O)[C@H](O)[C@H]3O)[C@@H](O)[C@@H]2O)[C@H](O)[C@H](O)[C@H]1O [AESCUFLAVOSIDE] | 108 (≈ 119 µM) | > 100 | <1.1
10 | O=c1c(O[C@@H]2O[C@H](CO)[C@H](O)[C@H](O)[C@H]2O)c(-c2ccc(O)cc2)oc2cc(O)cc(O)c12 [TRIFOLIN] | 215 (≈ 480 µM) | > 300 | <0.7
11 | O=c1c(O[C@@H]2O[C@H](CO[C@@H]3O[C@H](CO)[C@@H](O)[C@H](O)[C@H]3O)[C@@H](O)[C@H](O)[C@H]2O[C@@H]2OC[C@@H](O)[C@H](O)[C@H]2O)c(-c2ccc(O)cc2)oc2cc(O)cc(O)c12 | 107 (≈ 144 µM) | > 100 | <1.1
